Data taken from ChEMBL document CHEMBL1143202.
Active and inactive are the calls of the source. No cut-off for these calls is given here.

Tests used:
[1] = species on record: Rattus norvegicus; assay: Effect on respiratory control coefficient in Wistar Albino rat liver mitochondria at 25 uM in presence of sodium glutamate relative to control; type: functional
Summary of the method: (§1)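 Isolated rat liver mitochondria respiring on glutamate or succinate as substrate; oxygen consumption recorded. State 3 is the rate after ADP addition and state 4 the rate after ADP is exhausted. The respiratory control coefficient (RCC) and ADP/O ratio were determined in the same runs. Flavone tested across 25–200 μM.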

[2] = species on record: Rattus norvegicus; assay: Effect on respiratory control coefficient in Wistar Albino rat liver mitochondria at 50 uM in presence of sodium glutamate relative to control; type: functional; summary of the method: as §1
[3] = species on record: Rattus norvegicus; assay: Inhibition of ATPase in Wistar Albino rat livers intact mitochondria at 200 uM in presence of FCCP relative to control; design: scale not given: the % may be the effect or the level left
[4] = species on record: Rattus norvegicus; assay: Inhibition of NADH-cytochrome c reductase in Wistar Albino rat liver mitochondria at 100 uM relative to control; design: scale not given: the % may be the effect or the level left
[5] = species on record: Rattus norvegicus; assay: Inhibition of succinate oxidase in Wistar Albino rat liver mitochondria at 200 uM relative to control; design: scale not given: the % may be the effect or the level left
[6] = system: Liver; assay: Reduction of cytochrome c in rat liver mitochondria in presence of SOD and catalase at 200 uM; type: functional
[7] = species on record: Rattus norvegicus; assay: Effect on oxygen consumption rate in Wistar Albino rat liver mitochondria assessed as inhibition in state 4 respiration at 100 uM in presence of succinate relative to control; type: functional; design: scale not given: the % may be the effect or the level left; summary of the method: as §1
[8] = species on record: Rattus norvegicus; assay: Effect on respiratory control coefficient in Wistar Albino rat liver mitochondria at 25 uM in presence of succinate relative to control; type: functional; summary of the method: as §1
[9] = species on record: Rattus norvegicus; assay: Inhibition of NADH-cytochrome c reductase in Wistar Albino rat liver mitochondria at 25 uM relative to control; design: scale not given: the % may be the effect or the level left
[10] = species on record: Rattus norvegicus; assay: Effect on oxygen consumption rate in Wistar Albino rat liver mitochondria assessed as inhibition in state 4 respiration at 100 uM in presence of sodium glutamate relative to control; type: functional; design: scale not given: the % may be the effect or the level left; summary of the method: as §1
[11] = species on record: Rattus norvegicus; assay: Effect on ADP/O ratio in Wistar Albino rat liver mitochondria at 100 uM in presence of succinate relative to control; type: functional; summary of the method: as §1
[12] = species on record: Rattus norvegicus; assay: Inhibition of cytochrome c oxidase in Wistar Albino rat liver mitochondria at 25 uM relative to control; design: scale not given: the % may be the effect or the level left
[13] = species on record: Rattus norvegicus; assay: Inhibition of succinate-cytochrome c reductase in Wistar Albino rat liver mitochondria at 75 uM relative to control; design: scale not given: the % may be the effect or the level left
[14] = species on record: Rattus norvegicus; assay: Inhibition of NADH dehydrogenase in Wistar Albino rat liver mitochondria at 200 uM relative to control; design: scale not given: the % may be the effect or the level left
[15] = species on record: Rattus norvegicus; assay: Effect on oxygen consumption rate in Wistar Albino rat liver mitochondria assessed as inhibition in state 4 respiration at 75 uM in presence of sodium glutamate relative to control; type: functional; design: scale not given: the % may be the effect or the level left; summary of the method: as §1
[16] = species on record: Rattus norvegicus; assay: Inhibition of ATPase in Wistar Albino rat livers intact mitochondria at 75 uM in presence of FCCP relative to control; design: scale not given: the % may be the effect or the level left
[17] = species on record: Rattus norvegicus; assay: Effect on ADP/O ratio in Wistar Albino rat liver mitochondria at 50 uM in presence of succinate relative to control; type: functional; summary of the method: as §1
[18] = species on record: Rattus norvegicus; assay: Inhibition of ATPase in Wistar Albino rat livers intact mitochondria at 200 uM relative to control; design: scale not given: the % may be the effect or the level left
[19] = species on record: Rattus norvegicus; assay: Inhibition of NADH-cytochrome c reductase in Wistar Albino rat liver mitochondria at 75 uM relative to control; design: scale not given: the % may be the effect or the level left
[20] = species on record: Rattus norvegicus; assay: Inhibition of ATPase in Wistar Albino rat livers disrupted mitochondria at 200 uM relative to control; design: scale not given: the % may be the effect or the level left
[21] = species on record: Rattus norvegicus; assay: Inhibition of succinate dehydrogenase in Wistar Albino rat liver mitochondria at 100 uM relative to control; design: scale not given: the % may be the effect or the level left
[22] = species on record: Rattus norvegicus; assay: Inhibition of succinate-cytochrome c reductase in Wistar Albino rat liver mitochondria at 50 uM relative to control; design: scale not given: the % may be the effect or the level left
[23] = species on record: Rattus norvegicus; assay: Effect on oxygen consumption rate in Wistar Albino rat liver mitochondria assessed as inhibition in state 4 respiration at 25 uM in presence of sodium glutamate relative to control; type: functional; design: scale not given: the % may be the effect or the level left; summary of the method: as §1
[24] = species on record: Rattus norvegicus; assay: Effect on respiratory control coefficient in Wistar Albino rat liver mitochondria at 100 uM in presence of sodium glutamate relative to control; type: functional; summary of the method: as §1
[25] = species on record: Rattus norvegicus; assay: Effect on oxygen consumption rate in Wistar Albino rat liver mitochondria assessed as inhibition in state 3 respiration at 200 uM in presence of sodium glutamate relative to control; type: functional; design: scale not given: the % may be the effect or the level left; summary of the method: as §1
[26] = species on record: Rattus norvegicus; assay: Effect on oxygen consumption rate in Wistar Albino rat liver mitochondria assessed as inhibition in state 3 respiration at 25 uM in presence of succinate relative to control; type: functional; design: scale not given: the % may be the effect or the level left; summary of the method: as §1
[27] = species on record: Rattus norvegicus; assay: Inhibition of NADH-cytochrome c reductase in Wistar Albino rat liver mitochondria at 200 uM relative to control; design: scale not given: the % may be the effect or the level left
[28] = species on record: Rattus norvegicus; assay: Inhibition of NADH dehydrogenase in Wistar Albino rat liver mitochondria at 75 uM relative to control; design: scale not given: the % may be the effect or the level left
[29] = species on record: Rattus norvegicus; assay: Effect on ADP/O ratio in Wistar Albino rat liver mitochondria at 50 uM in presence of sodium glutamate relative to control; type: functional; summary of the method: as §1
[30] = species on record: Rattus norvegicus; assay: Inhibition of ATPase in Wistar Albino rat livers intact mitochondria at 25 uM relative to control; design: scale not given: the % may be the effect or the level left
[31] = species on record: Rattus norvegicus; assay: Inhibition of succinate oxidase in Wistar Albino rat liver mitochondria at 75 uM relative to control; design: scale not given: the % may be the effect or the level left
[32] = system: Liver; assay: Reduction of cytochrome c in rat liver mitochondria in presence of SOD at 200 uM; type: functional; design: scale not given: the % may be the effect or the level left
[33] = species on record: Rattus norvegicus; assay: Inhibition of ATPase in Wistar Albino rat livers intact mitochondria at 75 uM relative to control; design: scale not given: the % may be the effect or the level left
[34] = species on record: Rattus norvegicus; assay: Inhibition of ATPase in Wistar Albino rat livers disrupted mitochondria at 100 uM relative to control; design: scale not given: the % may be the effect or the level left
[35] = system: Liver; assay: Reduction of cytochrome c in rat liver mitochondria in presence of deferoxamine at 200 uM; type: functional
[36] = species on record: Rattus norvegicus; assay: Inhibition of succinate-cytochrome c reductase in Wistar Albino rat liver mitochondria at 100 uM relative to control; design: scale not given: the % may be the effect or the level left
[37] = species on record: Rattus norvegicus; assay: Inhibition of ATPase in Wistar Albino rat livers disrupted mitochondria at 50 uM relative to control; design: scale not given: the % may be the effect or the level left
[38] = species on record: Rattus norvegicus; assay: Inhibition of cytochrome c oxidase in Wistar Albino rat liver mitochondria at 200 uM relative to control; design: scale not given: the % may be the effect or the level left
[39] = species on record: Rattus norvegicus; assay: Effect on oxygen consumption rate in Wistar Albino rat liver mitochondria assessed as inhibition in state 4 respiration at 50 uM in presence of sodium glutamate relative to control; type: functional; design: scale not given: the % may be the effect or the level left; summary of the method: as §1
[40] = species on record: Rattus norvegicus; assay: Effect on oxygen consumption rate in Wistar Albino rat liver mitochondria assessed as inhibition in state 3 respiration at 50 uM in presence of succinate relative to control; type: functional; design: scale not given: the % may be the effect or the level left; summary of the method: as §1
[41] = species on record: Rattus norvegicus; assay: Effect on oxygen consumption rate in Wistar Albino rat liver mitochondria assessed as inhibition in state 4 respiration at 75 uM in presence of succinate relative to control; type: functional; design: scale not given: the % may be the effect or the level left; summary of the method: as §1
[42] = species on record: Rattus norvegicus; assay: Effect on oxygen consumption rate in Wistar Albino rat liver mitochondria assessed as inhibition in state 3 respiration at 50 uM in presence of sodium glutamate relative to control; type: functional; design: scale not given: the % may be the effect or the level left; summary of the method: as §1

Activity [3]: 102% | Activity [4]: 40% | Activity [5]: 77% | Activity [6]: inactive | Activity [9]: 54% | Activity [12]: 98% | Activity [13]: 12% | Activity [14]: 39% | Activity [16]: 97% | Activity [18]: 101% | Activity [19]: 46% | Activity [20]: 90% | Activity [21]: 50% | Activity [22]: 23% | Activity [27]: 19% | Activity [28]: 51% | Activity [30]: 99% | Activity [31]: 86% | Activity [33]: 98% | Activity [34]: 94% | Activity [36]: 29% | Activity [37]: 102% | Activity [38]: 82%
Structure (SMILES): COc1c(O)cc2oc(-c3ccc(O)c(O)c3)cc(=O)c2c1O
Activity [1]: 73% | Activity [2]: 66.5% | Activity [7]: 132% | Activity [8]: 76.4% | Activity [10]: 99.4% | Activity [11]: 74.7% | Activity [15]: 109% | Activity [17]: 85.4% | Activity [23]: 109% | Activity [24]: 24.9% | Activity [25]: 19.8% | Activity [26]: 83% | Activity [29]: 85% | Activity [32]: 46% | Activity [35]: inactive | Activity [39]: 102% | Activity [40]: 55.2% | Activity [41]: 121% | Activity [42]: 66%
